ChEMBL document CHEMBL3232818, “Imidazole-derived 2-[N-carbamoylmethyl-alkylamino]acetic acids, substrate-dependent modulators of insulin-degrading enzyme in amyloid-β hydrolysis” (Eur J Med Chem, 2014)
In brackets after ≈: the same amount, converted by molar mass. Activity calls are given as the source filed them. The calls are words filed in the database; no cut-off is given here.

Tests used:
[1] = target: Insulin-degrading enzyme (Homo sapiens) (UniProt P14735); assay: Inhibition of IDE in human SH-SY5Y cells expressing human APP751 with Swedish mutant/human […] assessed as increase of amyloid beta (1 to 42) level after 24 to 48 hrs by ELISA; format: cell-based
Summary of the method: (§1)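 SH-SY5Y APPswe and APPwt lines kept in DMEM with 10% fetal calf serum, 2 mM L-glutamine, 5% CO2, 37 °C. Seeded at 1.94 10^5 cells/well and treated 24 h later with vehicle or drug at 0.1 or 10 μM (from 10 mM DMSO stock) for 24 h and 48 h. Medium cleared by centrifugation and assayed by ELISA. Aβ1-42 used 100 μL of medium undiluted; Aβ1-40 used 10 μL diluted 1:10. Duplicates in three independent experiments, normalized to untreated cells.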

[2] = target: T1, Insulin-degrading enzyme (Mus musculus) (UniProt Q9JHR7); assay: Inhibition of IDE in mouse Min6 cells assessed as effect on 2.8 mM of glucose-induced insulin secretion at 10 uM after 24 hrs by ELISA; format: cell-based
T1 sequence (whole entry): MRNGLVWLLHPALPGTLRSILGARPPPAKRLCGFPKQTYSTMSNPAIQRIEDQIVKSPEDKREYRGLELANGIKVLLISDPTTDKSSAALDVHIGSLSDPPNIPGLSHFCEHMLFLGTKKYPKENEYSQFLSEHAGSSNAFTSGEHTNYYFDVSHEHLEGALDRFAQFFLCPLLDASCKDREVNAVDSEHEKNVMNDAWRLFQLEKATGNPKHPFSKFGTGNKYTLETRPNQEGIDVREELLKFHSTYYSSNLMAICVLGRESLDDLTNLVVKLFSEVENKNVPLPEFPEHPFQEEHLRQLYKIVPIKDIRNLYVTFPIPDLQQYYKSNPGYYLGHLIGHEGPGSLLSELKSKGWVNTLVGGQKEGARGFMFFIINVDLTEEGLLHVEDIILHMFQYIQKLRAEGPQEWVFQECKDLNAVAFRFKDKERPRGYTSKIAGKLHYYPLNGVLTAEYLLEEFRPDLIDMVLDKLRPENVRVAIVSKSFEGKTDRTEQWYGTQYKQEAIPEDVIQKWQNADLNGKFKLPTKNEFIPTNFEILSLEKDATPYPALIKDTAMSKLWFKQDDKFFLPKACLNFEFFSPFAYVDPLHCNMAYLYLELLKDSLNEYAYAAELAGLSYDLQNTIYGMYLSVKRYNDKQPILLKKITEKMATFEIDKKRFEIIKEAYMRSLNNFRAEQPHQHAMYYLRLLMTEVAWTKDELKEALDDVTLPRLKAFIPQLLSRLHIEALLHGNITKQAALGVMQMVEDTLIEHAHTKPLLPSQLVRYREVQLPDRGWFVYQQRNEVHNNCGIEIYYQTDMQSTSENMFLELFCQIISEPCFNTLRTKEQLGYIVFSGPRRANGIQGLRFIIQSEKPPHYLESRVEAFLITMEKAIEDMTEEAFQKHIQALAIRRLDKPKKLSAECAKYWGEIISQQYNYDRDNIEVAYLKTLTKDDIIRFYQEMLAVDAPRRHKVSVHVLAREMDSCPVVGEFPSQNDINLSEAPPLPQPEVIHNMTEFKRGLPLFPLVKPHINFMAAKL

[3] = target: T1, Insulin-degrading enzyme (Mus musculus); assay: Inhibition of IDE in mouse Min6 cells assessed as effect on 11 mM of glucose-induced insulin secretion at 10 uM after 24 hrs by ELISA; format: cell-based
[4] = target: T1, Insulin-degrading enzyme (Mus musculus); assay: Inhibition of IDE in mouse Min6 cells assessed as effect on 20 mM of glucose-induced insulin secretion at 10 uM after 24 hrs by ELISA; format: cell-based
[5] = target: Insulin-degrading enzyme (Homo sapiens) (UniProt P14735); assay: Inhibition of IDE in immortalized human hepatocytes assessed as effect on insulin-induced PEPCK mRNA expression at 10 uM after 24 hrs by quantitative RT-PCR analysis; format: cell-based; design: scale not given: the % may be the effect or the level left; conditions: Hepatocyte
[6] = target: T2, Insulin-degrading enzyme (Homo sapiens, UniProt P14735); assay: Inhibition of human recombinant IDE-mediated amyloid beta (16 to 23) hydrolysis using ATTO 655-Cys-Lys-Leu-Val-Phe-Phe-Ala-Glu-Asp-Trp as substrate preincubated for 10 mins measured after 30 mins by spectrophotometer analysis
T2 sequence (P14735 whole entry): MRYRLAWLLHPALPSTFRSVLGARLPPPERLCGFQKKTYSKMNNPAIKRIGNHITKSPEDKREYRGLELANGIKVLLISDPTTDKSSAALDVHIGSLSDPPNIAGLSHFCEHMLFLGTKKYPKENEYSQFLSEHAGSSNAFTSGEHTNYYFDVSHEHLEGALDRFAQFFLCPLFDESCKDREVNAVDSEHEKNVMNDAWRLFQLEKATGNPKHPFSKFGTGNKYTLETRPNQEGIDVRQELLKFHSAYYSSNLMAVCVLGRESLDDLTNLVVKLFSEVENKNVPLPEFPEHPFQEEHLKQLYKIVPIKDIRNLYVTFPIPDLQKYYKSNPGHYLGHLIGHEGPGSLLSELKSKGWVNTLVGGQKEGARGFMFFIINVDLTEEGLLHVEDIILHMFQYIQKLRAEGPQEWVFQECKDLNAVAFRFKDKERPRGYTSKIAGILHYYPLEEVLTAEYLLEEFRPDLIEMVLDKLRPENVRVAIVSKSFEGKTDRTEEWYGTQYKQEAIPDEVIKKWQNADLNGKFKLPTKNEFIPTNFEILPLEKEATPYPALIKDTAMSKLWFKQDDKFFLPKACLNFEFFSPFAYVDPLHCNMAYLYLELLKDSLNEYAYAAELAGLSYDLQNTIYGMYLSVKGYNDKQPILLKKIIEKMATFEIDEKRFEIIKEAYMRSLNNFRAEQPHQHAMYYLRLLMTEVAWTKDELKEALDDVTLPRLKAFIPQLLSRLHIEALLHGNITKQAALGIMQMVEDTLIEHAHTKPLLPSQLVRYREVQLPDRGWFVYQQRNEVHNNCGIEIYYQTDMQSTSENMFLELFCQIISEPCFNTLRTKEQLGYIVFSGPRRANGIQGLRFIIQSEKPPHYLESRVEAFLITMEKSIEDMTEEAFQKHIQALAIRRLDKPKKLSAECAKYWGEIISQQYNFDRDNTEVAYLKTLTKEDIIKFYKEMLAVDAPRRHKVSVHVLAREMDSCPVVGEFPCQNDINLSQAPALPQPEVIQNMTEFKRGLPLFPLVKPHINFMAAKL

[7] = target: Insulin-degrading enzyme (Homo sapiens) (UniProt P14735); assay: Inhibition of human recombinant IDE-mediated insulin hydrolysis assessed as residual insulin level at 100 uM preincubated for 10 mins measured after 30 mins by spectrophotometer analysis
[8] = Solubility of the compound in PBS at pH 7.4; format: physicochemical
[9] = PBS-octanol partition coefficient, log D of the compound; format: physicochemical
[10] = Apparent permeability across human Caco2 cells at 10 uM after 1 hr by LC-MS/MS analysis; format: ADME, cell-based; conditions: Caco-2
[11] = system: Plasma; assay: Prodrug conversion in mouse plasma assessed as half life of BDM43079 formation at 10 uM by LC-MS/MS analysis; format: ADME, cell-free
[12] = Prodrug conversion in IHH cell culture medium assessed as half life of BDM43079 formation at 10 uM by LC-MS/MS analysis; format: ADME, cell-based; conditions: human, hh
Summary of the method: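 Conversion to the active acid followed in William's E medium with 10% fetal calf serum.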

[13] = target: Insulin-degrading enzyme (Homo sapiens) (UniProt P14735); assay: Inhibition of IDE in human SH-SY5Y cells expressing human APP751 with Swedish mutant/human […] assessed as increase of amyloid beta (1 to 40) level after 24 to 48 hrs by ELISA; format: cell-based; summary of the method: as §1
[14] = target: Insulin-degrading enzyme (Homo sapiens) (UniProt P14735); assay: Inhibition of IDE in human SH-SY5Y cells expressing human APP751 with Swedish mutant/human […] assessed as effect on CTFs level after 24 to 48 hrs by Western blot
[15] = target: Insulin-degrading enzyme (Homo sapiens) (UniProt P14735); assay: Inhibition of IDE in human SH-SY5Y cells expressing human APP751 with Swedish mutant/human […] assessed as effect on APP holoproteins level after 24 to 48 hrs by Western blot
[16] = target: Neprilysin (Homo sapiens, UniProt P08473); assay: Inhibition of human NEP-mediated amyloid beta hydrolysis
Chain of Neprilysin (P08473 whole entry): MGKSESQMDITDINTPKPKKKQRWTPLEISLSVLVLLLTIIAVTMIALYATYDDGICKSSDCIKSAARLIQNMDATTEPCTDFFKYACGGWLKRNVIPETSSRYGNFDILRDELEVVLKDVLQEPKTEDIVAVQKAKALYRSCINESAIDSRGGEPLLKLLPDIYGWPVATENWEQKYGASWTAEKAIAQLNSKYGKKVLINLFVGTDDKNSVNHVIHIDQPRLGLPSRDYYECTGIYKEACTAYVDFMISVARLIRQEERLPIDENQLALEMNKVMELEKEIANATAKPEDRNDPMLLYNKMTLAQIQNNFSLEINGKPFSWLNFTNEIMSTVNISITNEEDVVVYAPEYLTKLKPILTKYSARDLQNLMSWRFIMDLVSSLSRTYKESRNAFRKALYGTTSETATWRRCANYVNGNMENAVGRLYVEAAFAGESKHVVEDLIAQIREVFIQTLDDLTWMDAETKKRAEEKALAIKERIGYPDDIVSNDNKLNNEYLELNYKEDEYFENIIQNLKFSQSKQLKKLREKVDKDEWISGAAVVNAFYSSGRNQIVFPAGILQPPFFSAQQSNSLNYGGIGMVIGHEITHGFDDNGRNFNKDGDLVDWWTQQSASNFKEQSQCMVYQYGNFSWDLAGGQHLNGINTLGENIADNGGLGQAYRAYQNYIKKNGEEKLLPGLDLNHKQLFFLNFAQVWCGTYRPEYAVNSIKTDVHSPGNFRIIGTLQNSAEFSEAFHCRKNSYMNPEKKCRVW

[17] = target: T3, Endothelin-converting enzyme 1 (Homo sapiens, UniProt P42892); assay: Inhibition of human recombinant ECE1-mediated amyloid beta hydrolysis after 45 mins by fluorimetry assay
T3 sequence (P42892 whole entry): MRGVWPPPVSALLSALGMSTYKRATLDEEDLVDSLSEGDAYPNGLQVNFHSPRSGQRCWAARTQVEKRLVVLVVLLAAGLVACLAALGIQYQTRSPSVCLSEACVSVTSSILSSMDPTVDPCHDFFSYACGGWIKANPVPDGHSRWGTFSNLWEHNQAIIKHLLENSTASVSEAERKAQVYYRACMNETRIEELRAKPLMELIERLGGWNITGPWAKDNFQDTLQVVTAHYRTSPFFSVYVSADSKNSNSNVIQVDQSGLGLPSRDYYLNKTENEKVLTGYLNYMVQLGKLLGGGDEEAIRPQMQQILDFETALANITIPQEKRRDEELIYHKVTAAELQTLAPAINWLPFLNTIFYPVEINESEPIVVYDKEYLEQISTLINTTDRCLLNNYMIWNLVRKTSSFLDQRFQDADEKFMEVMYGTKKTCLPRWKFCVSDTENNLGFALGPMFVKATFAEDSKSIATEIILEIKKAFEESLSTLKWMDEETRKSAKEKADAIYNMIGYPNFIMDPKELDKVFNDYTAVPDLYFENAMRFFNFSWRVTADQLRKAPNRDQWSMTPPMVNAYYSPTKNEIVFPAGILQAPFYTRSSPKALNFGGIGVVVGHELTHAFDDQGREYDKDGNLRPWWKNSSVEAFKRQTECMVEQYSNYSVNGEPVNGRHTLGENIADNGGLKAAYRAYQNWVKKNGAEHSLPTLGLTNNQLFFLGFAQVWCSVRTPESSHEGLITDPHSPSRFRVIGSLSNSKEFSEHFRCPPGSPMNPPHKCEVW

[18] = target: Angiotensin-converting enzyme (Homo sapiens, UniProt P12821); assay: Inhibition of human ACE-mediated amyloid beta hydrolysis
Chain of Angiotensin-converting enzyme (P12821 whole entry): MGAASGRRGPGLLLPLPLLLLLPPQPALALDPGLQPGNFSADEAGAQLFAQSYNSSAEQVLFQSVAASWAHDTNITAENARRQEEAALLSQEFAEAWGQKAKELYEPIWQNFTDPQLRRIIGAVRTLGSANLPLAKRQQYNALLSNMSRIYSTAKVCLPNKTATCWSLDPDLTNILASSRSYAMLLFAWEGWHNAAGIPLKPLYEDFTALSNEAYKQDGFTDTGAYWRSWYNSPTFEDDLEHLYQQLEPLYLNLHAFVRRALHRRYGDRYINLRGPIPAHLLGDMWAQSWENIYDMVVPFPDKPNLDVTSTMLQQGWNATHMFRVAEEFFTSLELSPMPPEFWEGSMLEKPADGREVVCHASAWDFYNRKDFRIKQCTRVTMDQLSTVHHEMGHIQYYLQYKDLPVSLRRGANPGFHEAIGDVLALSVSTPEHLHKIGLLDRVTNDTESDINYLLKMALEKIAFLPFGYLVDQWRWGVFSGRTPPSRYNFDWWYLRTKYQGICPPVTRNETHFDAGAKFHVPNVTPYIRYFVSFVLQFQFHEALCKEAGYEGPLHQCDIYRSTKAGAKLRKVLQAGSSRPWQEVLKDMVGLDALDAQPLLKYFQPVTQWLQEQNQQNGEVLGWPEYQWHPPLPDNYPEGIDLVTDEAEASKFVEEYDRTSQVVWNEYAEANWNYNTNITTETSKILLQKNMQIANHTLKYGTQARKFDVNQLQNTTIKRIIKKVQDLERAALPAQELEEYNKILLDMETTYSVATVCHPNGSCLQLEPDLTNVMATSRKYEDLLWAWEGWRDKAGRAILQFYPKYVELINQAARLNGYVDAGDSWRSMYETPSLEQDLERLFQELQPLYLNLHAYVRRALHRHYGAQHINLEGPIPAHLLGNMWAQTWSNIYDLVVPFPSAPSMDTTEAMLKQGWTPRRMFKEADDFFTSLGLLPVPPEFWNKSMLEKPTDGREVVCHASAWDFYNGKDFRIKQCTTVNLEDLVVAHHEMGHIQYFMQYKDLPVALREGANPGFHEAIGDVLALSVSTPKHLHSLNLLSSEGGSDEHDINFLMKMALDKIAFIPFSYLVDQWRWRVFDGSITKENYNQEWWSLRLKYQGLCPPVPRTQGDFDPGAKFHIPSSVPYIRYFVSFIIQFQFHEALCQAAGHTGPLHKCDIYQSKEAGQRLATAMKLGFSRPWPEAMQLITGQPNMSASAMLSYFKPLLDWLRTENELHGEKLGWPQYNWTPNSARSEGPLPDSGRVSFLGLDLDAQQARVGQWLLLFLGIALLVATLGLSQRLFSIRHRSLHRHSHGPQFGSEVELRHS

[19] = target: Angiotensin-converting enzyme 2 (Homo sapiens, UniProt Q9BYF1); assay: Inhibition of human recombinant ACE2-mediated amyloid beta hydrolysis using Mca-Tyr-Val-Ala-Asp-Pro-Ala-Lys-(DNP)-OH as substrate after 20 mins by fluorimetry assay
Chain of Angiotensin-converting enzyme 2 (Q9BYF1 whole entry, the tested form may be a part): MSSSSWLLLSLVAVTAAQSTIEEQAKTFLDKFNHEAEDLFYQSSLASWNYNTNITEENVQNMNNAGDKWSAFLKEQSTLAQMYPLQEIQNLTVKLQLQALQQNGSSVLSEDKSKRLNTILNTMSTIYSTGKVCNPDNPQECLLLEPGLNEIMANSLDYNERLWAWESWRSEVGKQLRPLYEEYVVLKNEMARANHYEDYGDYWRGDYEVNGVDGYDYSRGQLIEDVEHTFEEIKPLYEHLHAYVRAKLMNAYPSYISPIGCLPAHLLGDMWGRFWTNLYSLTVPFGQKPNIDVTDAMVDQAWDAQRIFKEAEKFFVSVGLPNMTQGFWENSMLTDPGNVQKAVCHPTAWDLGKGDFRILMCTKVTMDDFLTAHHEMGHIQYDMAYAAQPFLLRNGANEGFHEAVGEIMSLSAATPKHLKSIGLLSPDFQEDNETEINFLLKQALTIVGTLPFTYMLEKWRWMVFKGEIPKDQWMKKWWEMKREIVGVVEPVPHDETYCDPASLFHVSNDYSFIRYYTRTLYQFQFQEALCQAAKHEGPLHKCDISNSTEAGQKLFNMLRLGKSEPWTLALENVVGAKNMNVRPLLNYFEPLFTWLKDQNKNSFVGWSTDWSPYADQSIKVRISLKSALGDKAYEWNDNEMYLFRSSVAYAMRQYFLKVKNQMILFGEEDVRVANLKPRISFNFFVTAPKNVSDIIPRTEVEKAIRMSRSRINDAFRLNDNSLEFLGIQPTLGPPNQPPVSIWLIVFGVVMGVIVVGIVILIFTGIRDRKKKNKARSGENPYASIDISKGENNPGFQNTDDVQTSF

[20] = target: Disintegrin and metalloproteinase domain-containing protein 17 (Homo sapiens, UniProt P78536); assay: Inhibition of human recombinant TACE-mediated amyloid beta hydrolysis after 5 mins by fluorimetry assay
Chain of Disintegrin and metalloproteinase domain-containing protein 17 (P78536 whole entry, the tested form may be a part): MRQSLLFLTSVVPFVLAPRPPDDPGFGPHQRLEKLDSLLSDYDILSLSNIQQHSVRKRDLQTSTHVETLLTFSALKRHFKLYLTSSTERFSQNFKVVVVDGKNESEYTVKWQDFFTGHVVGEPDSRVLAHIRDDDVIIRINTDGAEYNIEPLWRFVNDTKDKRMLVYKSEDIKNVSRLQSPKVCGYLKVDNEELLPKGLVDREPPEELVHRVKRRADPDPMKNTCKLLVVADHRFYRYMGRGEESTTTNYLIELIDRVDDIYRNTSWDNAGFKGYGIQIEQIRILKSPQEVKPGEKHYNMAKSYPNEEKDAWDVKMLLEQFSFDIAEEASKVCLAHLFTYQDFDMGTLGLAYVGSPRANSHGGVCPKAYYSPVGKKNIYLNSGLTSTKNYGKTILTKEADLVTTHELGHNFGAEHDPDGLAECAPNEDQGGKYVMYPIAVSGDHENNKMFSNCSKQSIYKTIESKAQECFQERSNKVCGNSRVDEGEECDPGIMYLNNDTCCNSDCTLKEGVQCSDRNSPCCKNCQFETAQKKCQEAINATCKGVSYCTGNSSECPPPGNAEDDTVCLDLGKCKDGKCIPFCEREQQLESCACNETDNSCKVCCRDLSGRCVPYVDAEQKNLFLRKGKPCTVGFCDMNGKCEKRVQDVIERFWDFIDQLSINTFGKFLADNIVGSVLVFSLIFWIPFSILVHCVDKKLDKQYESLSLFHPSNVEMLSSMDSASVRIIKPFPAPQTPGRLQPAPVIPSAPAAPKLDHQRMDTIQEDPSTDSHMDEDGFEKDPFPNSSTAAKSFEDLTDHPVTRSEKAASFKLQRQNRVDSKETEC

[21] = target: T4, Interstitial collagenase (Homo sapiens, UniProt P03956); assay: Inhibition of human recombinant MMP1-mediated amyloid beta hydrolysis using DNP-Pro-Cha-Gly- Cys(Me)-His-Ala- Lys(n-Me-Abz)-NH2 as substrate after 40 mins by fluorimetry assay
T4 sequence (P03956 whole entry): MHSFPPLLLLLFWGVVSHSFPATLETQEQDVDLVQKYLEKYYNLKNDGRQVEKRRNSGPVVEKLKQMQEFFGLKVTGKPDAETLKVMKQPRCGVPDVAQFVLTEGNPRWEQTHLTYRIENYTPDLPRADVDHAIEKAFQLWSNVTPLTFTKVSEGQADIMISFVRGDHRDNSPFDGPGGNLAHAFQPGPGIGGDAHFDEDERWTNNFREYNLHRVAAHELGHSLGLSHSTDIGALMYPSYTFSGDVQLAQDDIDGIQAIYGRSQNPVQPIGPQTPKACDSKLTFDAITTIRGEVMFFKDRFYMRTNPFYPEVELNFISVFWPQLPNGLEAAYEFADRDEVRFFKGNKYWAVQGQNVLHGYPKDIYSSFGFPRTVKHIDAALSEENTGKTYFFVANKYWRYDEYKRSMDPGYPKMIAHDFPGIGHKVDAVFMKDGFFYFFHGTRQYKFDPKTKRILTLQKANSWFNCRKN

[22] = target: Collagenase 3 (Homo sapiens, UniProt P45452); assay: Inhibition of human recombinant MMP13-mediated amyloid beta hydrolysis after 10 mins by fluorimetry assay
[23] = Half life in mouse plasma at 10 uM by LC-MS/MS analysis; format: ADME, cell-free
[24] = Half life in human liver microsomes at 1 uM by LC-MS/MS analysis; format: ADME
[25] = Half life in IHH cell culture medium at 10 uM by LC-MS/MS analysis; format: physicochemical, HH
Summary of the method: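 Stability measured in William's E medium with 10% fetal calf serum.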

CNC(=O)[C@H](Cc1c[nH]cn1)NC(=O)CN(CCCc1ccccc1)CC(=O)OC
inhibition [1]: Dose-dependent effect | Activity [2]: 21.2 µg/L | Activity [3]: 78.8 µg/L | Activity [4]: 132 µg/L | Activity [5]: 62% | IC50 [6]: > 100 µM | Activity [7]: 50% | solubility [8]: 74 µM (≈ 30.7 µg/mL) | logD [9]: 1.1 | Papp at 1 h, 10 µM [10]: 2 nm/s | t1/2 [11]: 6 min | t1/2 [12]: 11.3 h | inhibition [13]: Dose-dependent effect | inhibition [14]: inactive | inhibition [15]: inactive

CNC(=O)[C@H](Cc1c[nH]cn1)NC(=O)CN(CCCc1ccccc1)CC(=O)O
IC50 [16]: > 100 µM | IC50 [17]: > 100 µM | IC50 [18]: > 100 µM | IC50 [19]: > 100 µM | IC50 [20]: > 100 µM | IC50 [21]: > 100 µM | IC50 [22]: > 100 µM | solubility [8]: 68 µM (≈ 27.3 µg/mL) | logD [9]: -1.4 | half-life at 10 µM [23]: > 48 h | half-life at 1 µM [24]: > 0.667 h | half-life at 10 µM [25]: > 24 h

COC(=O)[C@H](Cc1ccccc1)NC(=O)CN(CC(=O)O)Cc1ccccc1
IC50 [6]: > 100 µM
